In brackets after ≈: the same amount, converted by molar mass. Activity calls are given as the source filed them. The calls are words filed in the database; no cut-off is given here.
Legend:
[1] = tested on: Candida albicans; test: Antifungal activity against Candida albicans NCIM 300 at 10 ug/ml after 2 to 3 days by serial plate dilution method; assay type: functional; conditions: read-out: IZ
How it was run: (§1)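 For the fungal lawn, a loopful of each strain was suspended in 3 ml normal saline and spread on agar plates. Excess suspension was decanted and the plates were dried 1 h at 37 °C. Wells were punched and labeled. Plates, including a triplicate control, were held at 37 °C for 2–3 days. Zones of inhibition and MIC were recorded against fluconazole as standard.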

[2] = tested on: Aspergillus niger; test: Antifungal activity against Aspergillus niger NCIM 617 after 2 to 3 days by serial plate dilution method; assay type: functional; how it was run: as §1
[3] = tested on: Pseudomonas aeruginosa; test: Antibacterial activity against Pseudomonas aeruginosa ATCC 27853 at >50 ug/ml after 24 hrs by disc diffusion method; assay type: functional, organism-based
How it was run: (§2)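 Bacterial strains tested on discs at each concentration, placed in triplicate in nutrient agar seeded with fresh bacteria; incubated 37 °C for 24 h. Ciprofloxacin served as reference, with solvent and growth controls. Zones of inhibition and MICs were recorded.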

[4] = tested on: Bacillus subtilis; test: Antibacterial activity against Bacillus subtilis ATCC 11774 after 24 hrs by disc diffusion method; assay type: functional; conditions: ATCC 11774, 24 h; how it was run: as §2
[5] = tested on: Escherichia coli; test: Antibacterial activity against Escherichia coli ATCC 25922 at >50 ug/ml after 24 hrs by disc diffusion method; assay type: functional, organism-based; how it was run: as §2
[6] = tested on: Aspergillus fumigatus; test: Antifungal activity against Aspergillus fumigatus NCIM 902 after 2 to 3 days by serial plate dilution method; assay type: functional; how it was run: as §1
[7] = tested on: Aspergillus fumigatus; test: Antifungal activity against Aspergillus fumigatus NCIM 902 at 10 ug/ml after 2 to 3 days by serial plate dilution method; assay type: functional; conditions: read-out: IZ; how it was run: as §1
[8] = tested on: Aspergillus niger; test: Antifungal activity against Aspergillus niger NCIM 617 at 10 ug/ml after 2 to 3 days by serial plate dilution method; assay type: functional; conditions: read-out: IZ; how it was run: as §1
[9] = tested on: Aspergillus flavus; test: Antifungal activity against Aspergillus flavus NCIM 524 at 10 ug/ml after 2 to 3 days by serial plate dilution method; assay type: functional; conditions: read-out: IZ; how it was run: as §1
[10] = tested on: Bacillus subtilis; test: Antibacterial activity against Bacillus subtilis ATCC 11774 at 15 ug/ml after 24 hrs by disc diffusion method; assay type: functional; conditions: ATCC 11774, 24 h, read-out: IZ; how it was run: as §2
[11] = tested on: Aspergillus flavus; test: Antifungal activity against Aspergillus flavus NCIM 524 after 2 to 3 days by serial plate dilution method; assay type: functional; how it was run: as §1
[12] = tested on: Staphylococcus aureus; test: Antibacterial activity against Staphylococcus aureus ATCC 25923 at >50 ug/ml after 24 hrs by disc diffusion method; assay type: functional, organism-based; how it was run: as §2
[13] = tested on: Candida albicans; test: Antifungal activity against Candida albicans NCIM 300 after 2 to 3 days by serial plate dilution method; assay type: functional; how it was run: as §1
[14] = tested on: Pseudomonas aeruginosa; test: Antibacterial activity against Pseudomonas aeruginosa ATCC 27853 at 10 ug/ml after 24 hrs by disc diffusion method; assay type: functional; conditions: ATCC 27853, 24 h, read-out: IZ; how it was run: as §2
[15] = tested on: Staphylococcus aureus; test: Antibacterial activity against Staphylococcus aureus ATCC 25923 at after 24 hrs by disc diffusion method; assay type: functional; conditions: ATCC 25923, 24 h; how it was run: as §2
[16] = tested on: Escherichia coli; test: Antibacterial activity against Escherichia coli ATCC 25922 after 24 hrs by disc diffusion method; assay type: functional; conditions: ATCC 25922, 24 h; how it was run: as §2
[17] = tested on: Staphylococcus aureus; test: Antibacterial activity against Staphylococcus aureus ATCC 25923 at 10 ug/ml after 24 hrs by disc diffusion method; assay type: functional; conditions: ATCC 25923, 24 h, read-out: IZ; how it was run: as §2
[18] = tested on: Escherichia coli; test: Antibacterial activity against Escherichia coli ATCC 25922 at 10 ug/ml after 24 hrs by disc diffusion method; assay type: functional; conditions: ATCC 25922, 24 h, read-out: IZ; how it was run: as §2
[19] = tested on: Pseudomonas aeruginosa; test: Antibacterial activity against Pseudomonas aeruginosa ATCC 27853 after 24 hrs by disc diffusion method; assay type: functional; conditions: ATCC 27853, 24 h; how it was run: as §2
[20] = tested on: Aspergillus niger; test: Antifungal activity against Aspergillus niger NCIM 617 at >50 ug/ml after 2 to 3 days by serial plate dilution method; assay type: functional, organism-based; how it was run: as §1
[21] = tested on: Candida albicans; test: Antifungal activity against Candida albicans NCIM 300 at >50 ug/ml after 2 to 3 days by serial plate dilution method; assay type: functional, organism-based; how it was run: as §1
[22] = tested on: Bacillus subtilis; test: Antibacterial activity against Bacillus subtilis ATCC 11774 at >50 ug/ml after 24 hrs by disc diffusion method; assay type: functional, organism-based; how it was run: as §2

Compound	zone of inhibition at 10 µg/mL [1]	MIC [2]	Activity [3]	MIC [4]	MIC [6]	zone of inhibition at 10 µg/mL [7]	zone of inhibition at 10 µg/mL [8]	zone of inhibition at 10 µg/mL [9]	zone of inhibition at 15 µg/mL [10]	MIC [11]	MIC [13]	zone of inhibition at 10 µg/mL [14]	MIC [15]	MIC [16]	zone of inhibition at 10 µg/mL [17]	zone of inhibition at 10 µg/mL [18]	MIC [19]	also measured
O=C1c2ccccc2C(=O)N1CC(=O)N1c2ccccc2Sc2ccc(C(F)(F)F)cc21	21 mm	10 µg/mL (≈ 22 µM)	inactive	25 µg/mL (≈ 55 µM)	10 µg/mL (≈ 22 µM)	18 mm	21 mm	22 mm	14 mm	10 µg/mL (≈ 22 µM)	10 µg/mL (≈ 22 µM)	–	–	–	–	–	–	Activity [5]: inactive; Activity [12]: inactive
O=C1CCC(=O)N1CC(=O)N1c2ccccc2Sc2ccc(C(F)(F)F)cc21	19 mm	20 µg/mL (≈ 49.2 µM)	–	25 µg/mL (≈ 61.5 µM)	15 µg/mL (≈ 36.9 µM)	19 mm	21 mm	23 mm	14 mm	10 µg/mL (≈ 24.6 µM)	20 µg/mL (≈ 49.2 µM)	19 mm	15 µg/mL (≈ 36.9 µM)	20 µg/mL (≈ 49.2 µM)	18 mm	21 mm	15 µg/mL (≈ 36.9 µM)	–
CC(=O)c1ccc2c(c1)N(C(=O)CN1C(=O)C=CC1=O)c1ccccc1S2	–	–	–	15 µg/mL (≈ 39.6 µM)	30 µg/mL (≈ 79.3 µM)	16 mm	–	18 mm	16 mm	25 µg/mL (≈ 66.1 µM)	–	17 mm	15 µg/mL (≈ 39.6 µM)	20 µg/mL (≈ 52.9 µM)	16 mm	18 mm	15 µg/mL (≈ 39.6 µM)	Activity [20]: inactive; Activity [21]: inactive
O=C1CCC(=O)N1CC(=O)N1c2ccccc2Sc2ccc(Cl)cc21	13 mm	20 µg/mL (≈ 53.6 µM)	–	30 µg/mL (≈ 80.5 µM)	20 µg/mL (≈ 53.6 µM)	18 mm	23 mm	12 mm	14 mm	25 µg/mL (≈ 67.1 µM)	25 µg/mL (≈ 67.1 µM)	16 mm	30 µg/mL (≈ 80.5 µM)	15 µg/mL (≈ 40.2 µM)	12 mm	16 mm	15 µg/mL (≈ 40.2 µM)	–
OC(Cn1cncn1)(Cn1cncn1)c1ccc(F)cc1F [FLUCONAZOLE]	21 mm	10 µg/mL (≈ 32.7 µM)	–	–	10 µg/mL (≈ 32.7 µM)	20 mm	23 mm	24 mm	–	10 µg/mL (≈ 32.7 µM)	10 µg/mL (≈ 32.7 µM)	–	–	–	–	–	–	–
O=C1c2ccccc2C(=O)N1CC(=O)N1c2ccccc2Sc2ccccc21	17 mm	10 µg/mL (≈ 25.9 µM)	inactive	15 µg/mL (≈ 38.8 µM)	15 µg/mL (≈ 38.8 µM)	20 mm	23 mm	22 mm	17 mm	10 µg/mL (≈ 25.9 µM)	10 µg/mL (≈ 25.9 µM)	–	10 µg/mL (≈ 25.9 µM)	10 µg/mL (≈ 25.9 µM)	20 mm	22 mm	–	–
O=C1C=CC(=O)N1CC(=O)N1c2ccccc2Sc2ccc(Cl)cc21	17 mm	20 µg/mL (≈ 53.9 µM)	–	–	20 µg/mL (≈ 53.9 µM)	16 mm	18 mm	15 mm	–	20 µg/mL (≈ 53.9 µM)	20 µg/mL (≈ 53.9 µM)	17 mm	15 µg/mL (≈ 40.5 µM)	10 µg/mL (≈ 27 µM)	18 mm	20 mm	15 µg/mL (≈ 40.5 µM)	Activity [22]: inactive
O=C1C=CC(=O)N1CC(=O)N1c2ccccc2Sc2ccccc21	17 mm	20 µg/mL (≈ 59.5 µM)	–	15 µg/mL (≈ 44.6 µM)	20 µg/mL (≈ 59.5 µM)	15 mm	17 mm	18 mm	16 mm	20 µg/mL (≈ 59.5 µM)	20 µg/mL (≈ 59.5 µM)	17 mm	15 µg/mL (≈ 44.6 µM)	10 µg/mL (≈ 29.7 µM)	15 mm	20 mm	15 µg/mL (≈ 44.6 µM)	–
O=C1C=CC(=O)N1CC(=O)N1c2ccccc2Sc2ccc(C(F)(F)F)cc21	19 mm	20 µg/mL (≈ 49.5 µM)	–	15 µg/mL (≈ 37.1 µM)	30 µg/mL (≈ 74.2 µM)	10 mm	19 mm	19 mm	17 mm	20 µg/mL (≈ 49.5 µM)	20 µg/mL (≈ 49.5 µM)	19 mm	–	10 µg/mL (≈ 24.7 µM)	–	19 mm	15 µg/mL (≈ 37.1 µM)	Activity [12]: inactive
O=C1CCC(=O)N1CC(=O)N1c2ccccc2Sc2ccccc21	17 mm	20 µg/mL (≈ 59.1 µM)	inactive	15 µg/mL (≈ 44.3 µM)	20 µg/mL (≈ 59.1 µM)	19 mm	19 mm	24 mm	18 mm	15 µg/mL (≈ 44.3 µM)	15 µg/mL (≈ 44.3 µM)	–	–	10 µg/mL (≈ 29.6 µM)	–	24 mm	–	Activity [12]: inactive
O=C(O)c1cn(C2CC2)c2cc(N3CCNCC3)c(F)cc2c1=O [CIPROFLOXACIN]	–	–	–	10 µg/mL (≈ 30.2 µM)	–	–	–	–	22 mm	–	–	23 mm	10 µg/mL (≈ 30.2 µM)	–	21 mm	–	10 µg/mL (≈ 30.2 µM)	–
CC(=O)c1ccc2c(c1)N(C(=O)CN1C(=O)CCC1=O)c1ccccc1S2	–	20 µg/mL (≈ 52.6 µM)	inactive	–	15 µg/mL (≈ 39.4 µM)	13 mm	26 mm	20 mm	–	25 µg/mL (≈ 65.7 µM)	–	–	–	10 µg/mL (≈ 26.3 µM)	–	24 mm	–	Activity [22]: inactive; Activity [21]: inactive; Activity [12]: inactive
CC(=O)c1ccc2c(c1)N(C(=O)CN1C(=O)c3ccccc3C1=O)c1ccccc1S2	14 mm	10 µg/mL (≈ 23.3 µM)	inactive	15 µg/mL (≈ 35 µM)	15 µg/mL (≈ 35 µM)	19 mm	25 mm	22 mm	16 mm	10 µg/mL (≈ 23.3 µM)	10 µg/mL (≈ 23.3 µM)	–	10 µg/mL (≈ 23.3 µM)	10 µg/mL (≈ 23.3 µM)	19 mm	21 mm	–	–
O=C1c2ccccc2C(=O)N1CC(=O)N1c2ccccc2Sc2ccc(Cl)cc21	18 mm	10 µg/mL (≈ 23.8 µM)	–	30 µg/mL (≈ 71.3 µM)	10 µg/mL (≈ 23.8 µM)	19 mm	24 mm	21 mm	13 mm	10 µg/mL (≈ 23.8 µM)	10 µg/mL (≈ 23.8 µM)	18 mm	10 µg/mL (≈ 23.8 µM)	10 µg/mL (≈ 23.8 µM)	19 mm	23 mm	10 µg/mL (≈ 23.8 µM)	–

Source: ChEMBL document CHEMBL1154781, “Synthesis and antimicrobial activity of some new N-acyl substituted phenothiazines” (2009)
